Key:
Type in all cases: cell-based
[1] = target: E3 ubiquitin-protein ligase Mdm2/Histone deacetylase 2 (Homo sapiens) (UniProt Q00987+Q92769); assay: PROTAC activity at MDM2/HDAC2 in human HCT-116 cells assessed as decrease in HDAC2 abundance by measuring remaining activity at 0.1 uM measured after 24 hrs by Western blot analysis (reference value: 100%)
Summary of the method: (§1)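 HCT116 cells seeded in six-well plates for 24 h, then exposed 24 h to compound (0.01–10 μM) or DMSO in fresh medium. Lysis in Tris-HCl/NaCl/NP-40/Triton X-100 with protease inhibitor. Bradford-normalised 30 μg protein per lane. Quantitative Western blot used specific HDAC1, HDAC2, HDAC3, LSD1 or Sin3a antibodies with IRDye secondaries. Abundance compared with DMSO, n = 2 replicates.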

[2] = target: E3 ubiquitin-protein ligase Mdm2/Histone deacetylase 1 (Homo sapiens) (UniProt Q00987+Q13547); assay: PROTAC activity at MDM2/HDAC1 in human HCT-116 cells assessed as decrease in HDAC1 abundance by measuring remaining activity at 2.5 uM measured after 24 hrs by Western blot analysis (reference value: 100%); summary of the method: as §1
[3] = target: E3 ubiquitin-protein ligase Mdm2/Histone deacetylase 3 (Homo sapiens) (UniProt Q00987+O15379); assay: PROTAC activity at MDM2/HDAC3 in human HCT-116 cells assessed as reduction in HDAC3 abundance by measuring remaining activity at 0.025 uM measured after 24 hrs by Western blot analysis; summary of the method: as §1
[4] = target: Lysine-specific histone demethylase 1A (Homo sapiens) (UniProt O60341); assay: Induction of LSD1 degradation in human HCT-116 cells assessed as reduction in LSD1 abundance by measuring remaining activity at 10 uM measured after 24 hrs by Western blot analysis (reference value: 100%); summary of the method: as §1
[5] = target: Lysine-specific histone demethylase 1A (Homo sapiens) (UniProt O60341); assay: Induction of LSD1 degradation in human HCT-116 cells assessed as reduction in LSD1 abundance by measuring remaining activity at 0.01 uM measured after 24 hrs by Western blot analysis (reference value: 100%); summary of the method: as §1
[6] = target: Lysine-specific histone demethylase 1A (Homo sapiens) (UniProt O60341); assay: Induction of LSD1 degradation in human HCT-116 cells assessed as reduction in LSD1 abundance by measuring remaining activity at 0.1 uM measured after 24 hrs by Western blot analysis (reference value: 100%); summary of the method: as §1

Sequence of E3 ubiquitin-protein ligase Mdm2/Histone deacetylase 3 (Homo sapiens) (O15379 whole entry, looked up): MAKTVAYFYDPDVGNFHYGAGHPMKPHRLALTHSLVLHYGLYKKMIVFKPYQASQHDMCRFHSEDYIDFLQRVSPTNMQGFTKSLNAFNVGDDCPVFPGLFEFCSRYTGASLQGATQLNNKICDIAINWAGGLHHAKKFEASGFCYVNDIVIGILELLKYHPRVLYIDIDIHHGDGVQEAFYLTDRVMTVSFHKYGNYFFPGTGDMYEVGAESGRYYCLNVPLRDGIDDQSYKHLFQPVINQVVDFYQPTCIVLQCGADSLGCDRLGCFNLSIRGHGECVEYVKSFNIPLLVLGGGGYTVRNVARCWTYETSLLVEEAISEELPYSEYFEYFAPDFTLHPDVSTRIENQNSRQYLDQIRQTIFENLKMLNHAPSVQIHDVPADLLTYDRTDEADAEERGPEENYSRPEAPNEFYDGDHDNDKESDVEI
Sequence of E3 ubiquitin-protein ligase Mdm2/Histone deacetylase 3 (Homo sapiens) (Q00987 whole entry, looked up): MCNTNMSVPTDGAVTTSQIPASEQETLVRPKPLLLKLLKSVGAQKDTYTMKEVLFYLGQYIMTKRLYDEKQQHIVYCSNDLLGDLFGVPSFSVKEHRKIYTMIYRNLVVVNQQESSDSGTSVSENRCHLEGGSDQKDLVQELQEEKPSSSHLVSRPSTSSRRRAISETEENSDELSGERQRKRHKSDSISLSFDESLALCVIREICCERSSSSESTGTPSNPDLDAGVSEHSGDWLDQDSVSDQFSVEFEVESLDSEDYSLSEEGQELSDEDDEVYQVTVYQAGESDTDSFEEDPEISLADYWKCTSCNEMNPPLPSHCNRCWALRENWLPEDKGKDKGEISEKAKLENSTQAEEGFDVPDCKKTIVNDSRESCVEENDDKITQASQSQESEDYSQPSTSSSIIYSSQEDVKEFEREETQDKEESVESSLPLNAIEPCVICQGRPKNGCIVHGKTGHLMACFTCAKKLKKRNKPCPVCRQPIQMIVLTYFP
Sequence of E3 ubiquitin-protein ligase Mdm2/Histone deacetylase 1 (Homo sapiens) (Q00987 whole entry, looked up): as above
Sequence of E3 ubiquitin-protein ligase Mdm2/Histone deacetylase 1 (Homo sapiens) (Q13547 whole entry, looked up): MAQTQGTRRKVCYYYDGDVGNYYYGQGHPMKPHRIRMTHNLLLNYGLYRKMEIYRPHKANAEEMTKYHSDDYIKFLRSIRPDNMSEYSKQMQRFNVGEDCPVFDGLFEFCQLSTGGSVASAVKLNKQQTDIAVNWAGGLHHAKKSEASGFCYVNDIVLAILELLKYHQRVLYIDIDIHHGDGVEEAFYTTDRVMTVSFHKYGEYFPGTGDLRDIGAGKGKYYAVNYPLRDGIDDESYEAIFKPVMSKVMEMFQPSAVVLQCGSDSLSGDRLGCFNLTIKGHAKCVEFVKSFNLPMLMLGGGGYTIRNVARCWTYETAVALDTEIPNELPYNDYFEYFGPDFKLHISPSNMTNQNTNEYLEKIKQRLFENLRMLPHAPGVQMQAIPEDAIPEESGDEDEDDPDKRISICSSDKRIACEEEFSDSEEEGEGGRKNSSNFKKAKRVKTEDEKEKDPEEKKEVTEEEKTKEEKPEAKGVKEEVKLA
Sequence of E3 ubiquitin-protein ligase Mdm2/Histone deacetylase 2 (Homo sapiens) (Q00987 whole entry, looked up): as the sequence (Q00987 whole entry, looked up) above
Sequence of E3 ubiquitin-protein ligase Mdm2/Histone deacetylase 2 (Homo sapiens) (Q92769 whole entry, looked up): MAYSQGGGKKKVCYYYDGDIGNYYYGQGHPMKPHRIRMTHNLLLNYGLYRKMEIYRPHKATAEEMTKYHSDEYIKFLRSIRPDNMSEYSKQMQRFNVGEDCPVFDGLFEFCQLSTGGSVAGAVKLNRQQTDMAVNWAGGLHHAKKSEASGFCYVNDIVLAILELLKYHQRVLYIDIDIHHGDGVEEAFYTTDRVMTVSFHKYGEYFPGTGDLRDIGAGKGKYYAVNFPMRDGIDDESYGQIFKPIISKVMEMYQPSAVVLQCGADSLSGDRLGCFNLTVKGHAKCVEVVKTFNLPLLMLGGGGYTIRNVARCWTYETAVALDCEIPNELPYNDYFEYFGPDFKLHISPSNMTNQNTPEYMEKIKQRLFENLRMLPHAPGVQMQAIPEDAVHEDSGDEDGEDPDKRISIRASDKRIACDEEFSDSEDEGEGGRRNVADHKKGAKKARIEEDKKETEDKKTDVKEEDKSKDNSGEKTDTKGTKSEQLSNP

COc1cc(C(=O)NCCOCCOCCOCCOCCC(=O)Nc2ccc(C(=O)Nc3ccccc3N)cc2)ccc1NC(=O)[C@@H]1N[C@@H](CC(C)(C)C)[C@](C#N)(c2ccc(Cl)cc2F)[C@H]1c1cccc(Cl)c1F
Activity [1]: 92%
Activity [2]: 39%
Activity [3]: 100%
Activity [4]: 65%
Activity [5]: 104%
Activity [6]: 104%

From ChEMBL document CHEMBL5357024, “MDM2 Antagonist Idasanutlin Reduces HDAC1/2 Abundance and Corepressor Partners but Not HDAC3” (ACS Med Chem Lett, 2024)
